This passage reports IC50 results from ChEMBL document CHEMBL3739303, “Targeting the Src Homology 2 (SH2) Domain of Signal Transducer and Activator of Transcription 6 (STAT6) with Cell-Permeable, Phosphatase-Stable Phosphopeptide Mimics Potently Inhibits Tyr641 Phosphorylation and Transcriptional Activity” (J Med Chem, 2015).

In the experiment the target is T1, Signal transducer and activator of transcription 6 (Homo sapiens, UniProt P42226).
T1 sequence (P42226 whole entry): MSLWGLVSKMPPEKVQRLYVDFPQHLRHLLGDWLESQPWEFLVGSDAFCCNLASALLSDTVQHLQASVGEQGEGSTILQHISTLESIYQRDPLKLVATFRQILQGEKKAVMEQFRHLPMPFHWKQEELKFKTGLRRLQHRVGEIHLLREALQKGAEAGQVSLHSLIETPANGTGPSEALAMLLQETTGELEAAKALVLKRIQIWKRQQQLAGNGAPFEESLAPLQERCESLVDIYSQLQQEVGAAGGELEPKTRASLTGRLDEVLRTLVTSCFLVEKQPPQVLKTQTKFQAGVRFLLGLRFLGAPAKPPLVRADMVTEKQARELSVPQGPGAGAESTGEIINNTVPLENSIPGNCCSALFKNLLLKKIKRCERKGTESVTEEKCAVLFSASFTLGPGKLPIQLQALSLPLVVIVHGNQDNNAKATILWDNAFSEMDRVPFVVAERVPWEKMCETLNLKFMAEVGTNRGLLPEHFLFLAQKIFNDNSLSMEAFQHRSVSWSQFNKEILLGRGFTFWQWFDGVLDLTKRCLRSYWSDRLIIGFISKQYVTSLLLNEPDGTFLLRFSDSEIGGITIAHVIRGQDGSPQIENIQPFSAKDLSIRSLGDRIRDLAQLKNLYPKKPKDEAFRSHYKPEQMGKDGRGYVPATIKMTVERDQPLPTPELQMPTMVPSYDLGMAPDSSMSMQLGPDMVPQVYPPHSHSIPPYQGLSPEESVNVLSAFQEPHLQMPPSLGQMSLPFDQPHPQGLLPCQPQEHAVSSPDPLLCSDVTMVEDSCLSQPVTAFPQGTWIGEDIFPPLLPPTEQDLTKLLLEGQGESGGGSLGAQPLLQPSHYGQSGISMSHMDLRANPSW
Nature of the experiment: Inhibition of STAT6 (unknown origin) expressed in Escherichia coli using FAM-Ala-pTyr-Lys-ProPhe-Gln-Asp-Leu-Ile-NH2 as substrate by fluorescence polarization assay. The gist of the method: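 His6-tagged STAT6 construct (coiled-coil, DNA-binding, linker and SH2 domains), purified by nickel IMAC; competitive FP binding. STAT6 at 480 nM mixed with 20 nM FAM-labelled phosphopeptide probe, then equal volume of serially diluted peptides (from 200 μM) added. Buffer: 50 mM NaCl, 10 mM Hepes, 1 mM Na4EDTA, 2 mM DTT, 1% NP-40. mP plotted against log concentration; IC50 by nonlinear regression; triplicate, three probe preparations; mean ± SD.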
For orientation: In fluorescence polarisation assays a small probe gives low polarisation when free and higher when bound to something large.

Peptide text beside a SMILES is read from it.

For the compound `C/C(=C\C(=O)N[C@H](C(=O)N(C)[C@@H](C)C(=O)N(C)c1ccccc1)C(C)(C)C)c1ccc(OP(=O)(O)O)cc1`, it took 480 nM to reach half-maximal inhibition (IC50).

For `C/C(=C\C(=O)N[C@H](C(=O)N1CCC[C@H]1C(=O)NCCc1ccccc1)C(C)(C)C)c1ccc(OP(=O)(O)O)cc1`, the IC50 (usually the midpoint of a concentration-inhibition curve) was 250 nM. For `C/C(=C\C(=O)N[C@H](C(=O)N1CCC[C@H]1C(=O)N(c1ccccc1)c1ccc(I)cc1)C(C)(C)C)c1ccc(OP(=O)(O)O)cc1` the value was 28 nM; for `C/C(=C\C(=O)N[C@H](C(=O)N1CCCC1CN(C)c1ccccc1)C(C)(C)C)c1ccc(OP(=O)(O)O)cc1` (stereo partly drawn), 410 nM. `C/C(=C\C(=O)N[C@H](C(=O)N1CCCC1/C=C/CCc1ccccc1)C(C)(C)C)c1ccc(OP(=O)(O)O)cc1` (stereo partly drawn) registered a 50% inhibitory concentration (IC50) of 540 nM.

As for `C/C(=C\C(=O)N[C@H](C(=O)N1CCC[C@H]1C(=O)N(C)C)C(C)(C)C)c1ccc(OP(=O)(O)O)cc1`, half-maximal inhibition (IC50) required 740 nM. With `CC(C)(C)[C@H](NC(=O)/C=C/c1ccc(OP(=O)(O)O)cc1)C(=O)N1CCC[C@H]1C(=O)N(c1ccccc1)c1ccc(I)cc1` the figure was 44 nM. For `CC(C)(C)[C@H](NC(=O)/C=C/c1ccc(OP(=O)(O)O)cc1)C(=O)N1CCC[C@H]1C(=O)Nc1ccccc1` the value was 1250 nM; for `CC[C@H](C)[C@H](NC(=O)[C@H](CC(C)C)NC(=O)[C@H](CC(=O)O)NC(=O)[C@H](CCC(N)=O)NC(=O)[C@H](Cc1ccccc1)NC(=O)[C@@H]1CCCN1C(=O)[C@H](CCCCN)NC(=O)[C@H](Cc1ccc(OP(=O)(O)O)cc1)NC(C)=O)C(N)=O` (HELM PEPTIDE1{[ac].[O=C([C@H](Cc1ccc(OP(=O)(O)O)cc1)N[*:1])[*:2]].K.P.F.Q.D.L.I.[am]}$$$$V2.0), 1800 nM; for `C/C(=C\C(=O)N[C@H](C(=O)N(C)CC(=O)N(C)c1ccccc1)C(C)(C)C)c1ccc(OP(=O)(O)O)cc1`, 270 nM.

With `CN(C(=O)[C@@H]1CCCN1C(=O)[C@@H](NC(=O)/C=C/c1ccc(OP(=O)(O)O)cc1)C(C)(C)C)c1ccccc1`, it took 870 nM to reach half-maximal inhibition (IC50). With `C/C(=C\C(=O)N[C@H](C(=O)N1CCCC1/C=C/c1ccccc1)C(C)(C)C)c1ccc(OP(=O)(O)O)cc1` (stereo partly drawn) the figure was 3430 nM; with `CC(=O)N[C@@H](Cc1ccc(OP(=O)(O)O)cc1)C(=O)N[C@@H](CCCCN)C(=O)N1CCC[C@H]1C(N)=O` (HELM PEPTIDE1{[ac].[O=C([C@H](Cc1ccc(OP(=O)(O)O)cc1)N[*:1])[*:2]].K.P.[am]}$$$$V2.0), 5200 nM. For `C/C(=C\C(=O)N[C@H](C(=O)N1CCCC1CCCCc1ccccc1)C(C)(C)C)c1ccc(OP(=O)(O)O)cc1` (stereo partly drawn) the value was 1070 nM. For `CC(C)(C)[C@H](NC(=O)c1cc2cc(OP(=O)(O)O)ccc2[nH]1)C(=O)N1CCC[C@H]1C(=O)N(c1ccccc1)c1ccc(I)cc1` the value was 140 nM.

`CC(=O)N[C@@H](Cc1ccc(OP(=O)(O)O)cc1)C(=O)N[C@@H](CCCCN)C(=O)N1CCC[C@H]1C(=O)N[C@@H](Cc1ccccc1)C(=O)N[C@@H](CCC(N)=O)C(=O)N[C@@H](CC(=O)O)C(=O)N[C@@H](CC(C)C)C(N)=O` (HELM PEPTIDE1{[ac].[O=C([C@H](Cc1ccc(OP(=O)(O)O)cc1)N[*:1])[*:2]].K.P.F.Q.D.L.[am]}$$$$V2.0) showed an IC50 of 2400 nM. On to `CC(=O)N[C@@H](Cc1ccc(OP(=O)(O)O)cc1)C(=O)N[C@@H](CCCCN)C(=O)N1CCC[C@H]1C(=O)N[C@@H](Cc1ccccc1)C(=O)N[C@@H](CCC(N)=O)C(N)=O` (HELM PEPTIDE1{[ac].[O=C([C@H](Cc1ccc(OP(=O)(O)O)cc1)N[*:1])[*:2]].K.P.F.Q.[am]}$$$$V2.0), for which the half-inhibitory concentration (IC50) came out at 4200 nM. For `NCCCC[C@H](NC(=O)[C@H](Cc1ccc(OP(=O)(O)O)cc1)NC(=O)/C=C/c1ccccc1)C(=O)N1CCC[C@H]1C(=O)N[C@@H](Cc1ccccc1)C(N)=O` (HELM PEPTIDE1{[O=C(/C=C/c1ccccc1)[*:2]].[O=C([C@H](Cc1ccc(OP(=O)(O)O)cc1)N[*:1])[*:2]].K.P.F.[am]}$$$$V2.0) the value was 6600 nM; for `C/C(=C\C(=O)N[C@H](C(=O)N1CCC[C@H]1C(=O)N(C)c1ccccc1)C(C)(C)C)c1ccc(OP(=O)(O)O)cc1`, 120 nM; for `C/C(=C\C(=O)N[C@H](C(=O)N1CCC[C@H]1C(=O)NCc1ccccc1)C(C)(C)C)c1ccc(OP(=O)(O)O)cc1`, 340 nM.

On to `CC(=O)N[C@@H](Cc1ccc(OP(=O)(O)O)cc1)C(=O)N[C@@H](CCCCN)C(=O)N1CCC[C@H]1C(=O)N[C@@H](Cc1ccccc1)C(=O)N[C@@H](CCC(N)=O)C(=O)N[C@@H](CC(=O)O)C(N)=O` (HELM PEPTIDE1{[ac].[O=C([C@H](Cc1ccc(OP(=O)(O)O)cc1)N[*:1])[*:2]].K.P.F.Q.D.[am]}$$$$V2.0), for which the half-inhibitory concentration (IC50) was determined as 4500 nM. For `NCCCC[C@H](NC(=O)/C=C/c1ccc(OP(=O)(O)O)cc1)C(=O)N1CCC[C@H]1C(=O)N[C@@H](Cc1ccccc1)C(N)=O` the value was 8600 nM; for `CC(=O)N[C@@H](Cc1ccc(OP(=O)(O)O)cc1)C(=O)N[C@@H](CCCCN)C(=O)N1CCC[C@H]1C(=O)N[C@@H](Cc1ccccc1)C(N)=O` (HELM PEPTIDE1{[ac].[O=C([C@H](Cc1ccc(OP(=O)(O)O)cc1)N[*:1])[*:2]].K.P.F.[am]}$$$$V2.0), 6100 nM.
